Columns and labels:
[1] = target: T1, Melanin-concentrating hormone receptor 1 (Homo sapiens, UniProt Q99705); assay: Binding affinity against human Melanin-concentrating hormone receptor 1 stably transfected CHO cells was determined using scintillation proximity assay (SPA); assay type: cell-based
Outline: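 Scintillation proximity binding with CHO membranes incubated with PEI-treated WGA-coupled PVT SPA beads and tracer over various test-compound concentrations. Nonspecific binding defined with 1 µM MCH; IC50 derived.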

[2] = target: T2, Melanin-concentrating hormone receptor 2 (Homo sapiens, UniProt Q969V1); assay: Binding affinity against human Melanin-concentrating hormone receptor 2 stably transfected CHO cells was determined using [125I]MCH as radioligand; assay type: cell-based
T2 sequence (Q969V1 whole entry): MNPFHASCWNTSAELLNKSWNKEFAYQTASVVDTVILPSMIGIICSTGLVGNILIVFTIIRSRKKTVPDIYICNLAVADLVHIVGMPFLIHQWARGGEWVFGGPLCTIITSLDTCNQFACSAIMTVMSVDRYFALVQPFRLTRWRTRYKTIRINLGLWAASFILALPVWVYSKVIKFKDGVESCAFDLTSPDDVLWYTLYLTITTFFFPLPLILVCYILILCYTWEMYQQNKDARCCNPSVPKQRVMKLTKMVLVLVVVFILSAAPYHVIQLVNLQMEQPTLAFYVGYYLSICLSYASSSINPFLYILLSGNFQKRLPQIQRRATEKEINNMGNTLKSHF
Outline: (§1)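 Whole-cell binding in CHO cells expressing the human receptor with [125I]-MCH tracer. Nonspecific binding defined with 1 µM MCH. IC50 values from displacement by various concentrations of test compound.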

[3] = target: T1, Melanin-concentrating hormone receptor 1; assay: Binding affinity against human Melanin-concentrating hormone receptor 1 stably transfected CHO cells was determined using [125I]MCH as radioligand; assay type: cell-based; outline: as §1
[4] = target: T1, Melanin-concentrating hormone receptor 1; assay: Antagonistic activity against human Melanin-concentrating hormone receptor 1 stably transfected CHO cells was determined using IP3 assay; assay type: functional, cell-based
Outline: (§2)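 CHO whole cells expressing the human receptor, labelled with 5 µCi [3H]-myo-inositol in inositol-free culture medium. Phosphatidylinositol turnover stimulated by submaximal MCH in the presence of increasing ligand concentrations. Generated [3H]-inositol phosphates purified on anion-exchange resin; IC50 derived.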

[5] = target: D(2) dopamine receptor (Homo sapiens) (UniProt P14416); assay: Inhibitory activity against Dopamine receptor D2 at 10 uM
Chain of D(2) dopamine receptor (Homo sapiens) (P14416 whole entry): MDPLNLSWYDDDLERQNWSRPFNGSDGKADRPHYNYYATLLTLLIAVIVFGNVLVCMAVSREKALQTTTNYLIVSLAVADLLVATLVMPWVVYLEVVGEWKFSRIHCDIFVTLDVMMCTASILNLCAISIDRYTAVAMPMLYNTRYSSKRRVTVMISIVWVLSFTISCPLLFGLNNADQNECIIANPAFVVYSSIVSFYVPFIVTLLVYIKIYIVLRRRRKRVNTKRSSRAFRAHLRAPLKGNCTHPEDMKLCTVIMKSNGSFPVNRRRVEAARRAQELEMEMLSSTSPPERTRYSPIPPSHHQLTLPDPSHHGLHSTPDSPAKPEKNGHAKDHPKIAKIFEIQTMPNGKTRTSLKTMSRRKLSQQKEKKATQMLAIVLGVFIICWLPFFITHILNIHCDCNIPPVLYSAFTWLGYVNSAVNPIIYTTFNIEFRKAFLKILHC

[6] = Inhibitory activity against 5-hydroxytryptamine 2C receptor
[7] = inhibitory activity against sodium channel (site 2) at 10 uM
[8] = target: Sodium-dependent noradrenaline transporter (Homo sapiens) (UniProt P23975); assay: Inhibitory activity against Norepinephrine transporter at 10 uM
Chain of Sodium-dependent noradrenaline transporter (Homo sapiens) (P23975 whole entry): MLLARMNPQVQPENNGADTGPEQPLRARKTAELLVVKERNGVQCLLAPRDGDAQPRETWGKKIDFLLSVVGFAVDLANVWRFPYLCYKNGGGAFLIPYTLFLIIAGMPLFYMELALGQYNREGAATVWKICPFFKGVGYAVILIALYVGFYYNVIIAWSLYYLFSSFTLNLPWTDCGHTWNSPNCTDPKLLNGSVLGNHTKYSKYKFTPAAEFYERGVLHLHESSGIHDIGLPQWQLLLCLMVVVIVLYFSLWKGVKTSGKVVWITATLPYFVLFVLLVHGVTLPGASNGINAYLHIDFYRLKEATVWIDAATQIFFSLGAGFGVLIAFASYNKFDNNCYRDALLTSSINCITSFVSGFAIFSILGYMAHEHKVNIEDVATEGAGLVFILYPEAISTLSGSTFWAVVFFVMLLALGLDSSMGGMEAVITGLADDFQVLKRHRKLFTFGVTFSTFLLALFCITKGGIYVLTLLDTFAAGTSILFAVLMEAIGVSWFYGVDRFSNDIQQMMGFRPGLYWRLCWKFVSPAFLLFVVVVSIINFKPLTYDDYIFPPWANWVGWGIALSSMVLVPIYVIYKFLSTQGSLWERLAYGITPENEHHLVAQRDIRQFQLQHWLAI

[9] = target: T3, Muscarinic acetylcholine receptor M1 (Homo sapiens) (UniProt P11229); assay: Inhibitory activity against Muscarinic acetylcholine receptor M1 at 10 uM
T3 sequence (whole entry): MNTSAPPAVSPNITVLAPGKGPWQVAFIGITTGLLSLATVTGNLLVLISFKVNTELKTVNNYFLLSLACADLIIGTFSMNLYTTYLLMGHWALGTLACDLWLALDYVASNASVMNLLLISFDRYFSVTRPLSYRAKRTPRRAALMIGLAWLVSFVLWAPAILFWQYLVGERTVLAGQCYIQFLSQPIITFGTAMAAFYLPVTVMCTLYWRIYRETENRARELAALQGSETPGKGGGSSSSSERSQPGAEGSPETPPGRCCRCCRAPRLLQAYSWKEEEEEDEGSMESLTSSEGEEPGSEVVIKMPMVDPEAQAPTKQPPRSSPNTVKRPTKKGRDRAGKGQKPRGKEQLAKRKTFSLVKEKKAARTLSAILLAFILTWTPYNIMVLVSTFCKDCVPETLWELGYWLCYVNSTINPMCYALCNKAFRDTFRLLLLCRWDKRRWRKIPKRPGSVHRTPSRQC

[10] = target: Sigma non-opioid intracellular receptor 1 (Homo sapiens) (UniProt Q99720); assay: Inhibitory activity against Opioid receptor sigma 1 at 10 uM
Chain of Sigma non-opioid intracellular receptor 1 (Homo sapiens) (Q99720 whole entry): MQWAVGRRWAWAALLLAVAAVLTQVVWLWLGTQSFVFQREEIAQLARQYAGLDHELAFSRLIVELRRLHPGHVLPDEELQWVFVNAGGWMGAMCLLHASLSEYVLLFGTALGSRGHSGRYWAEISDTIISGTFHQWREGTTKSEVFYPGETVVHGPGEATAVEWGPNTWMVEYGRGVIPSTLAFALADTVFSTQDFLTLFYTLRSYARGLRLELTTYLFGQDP

[11] = target: D(1A) dopamine receptor (Homo sapiens) (UniProt P21728); assay: Inhibitory activity against Dopamine receptor D1 at 10 uM
Chain of D(1A) dopamine receptor (Homo sapiens) (P21728 whole entry): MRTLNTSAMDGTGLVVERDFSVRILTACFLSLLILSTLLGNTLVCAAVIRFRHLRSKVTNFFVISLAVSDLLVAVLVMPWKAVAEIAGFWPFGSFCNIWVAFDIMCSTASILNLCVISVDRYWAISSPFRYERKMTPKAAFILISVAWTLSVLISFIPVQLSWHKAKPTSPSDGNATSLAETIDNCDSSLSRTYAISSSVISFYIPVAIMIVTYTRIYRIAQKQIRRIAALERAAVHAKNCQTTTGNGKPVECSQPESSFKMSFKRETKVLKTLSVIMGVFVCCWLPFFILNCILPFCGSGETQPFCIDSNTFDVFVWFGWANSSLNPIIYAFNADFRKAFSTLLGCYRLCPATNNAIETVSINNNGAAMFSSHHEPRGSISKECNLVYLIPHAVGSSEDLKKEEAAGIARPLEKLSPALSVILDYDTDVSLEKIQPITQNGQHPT

[12] = target: T4, Adenosine receptor A3 (Homo sapiens) (UniProt P0DMS8); assay: Inhibitory activity against Adenosine A3 receptor at 10 uM
T4 sequence (whole entry): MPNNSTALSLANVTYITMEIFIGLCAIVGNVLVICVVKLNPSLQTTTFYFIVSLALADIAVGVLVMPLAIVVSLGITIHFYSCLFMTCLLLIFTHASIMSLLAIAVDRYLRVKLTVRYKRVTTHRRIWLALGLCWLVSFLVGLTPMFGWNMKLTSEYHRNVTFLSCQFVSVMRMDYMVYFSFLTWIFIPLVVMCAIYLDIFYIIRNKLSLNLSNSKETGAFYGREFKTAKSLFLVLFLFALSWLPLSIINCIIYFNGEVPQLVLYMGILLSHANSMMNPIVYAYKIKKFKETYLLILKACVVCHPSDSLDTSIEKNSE

[13] = Inhibitory activity against 5-hydroxytryptamine 2A receptor
[14] = Inhibitory activity against Dopamine transporter; parameters: species or system Homo sapiens
[15] = target: T5, Muscarinic acetylcholine receptor M2 (Homo sapiens) (UniProt P08172); assay: Inhibitory activity against Muscarinic acetylcholine receptor M2 at 10 uM
T5 sequence (whole entry): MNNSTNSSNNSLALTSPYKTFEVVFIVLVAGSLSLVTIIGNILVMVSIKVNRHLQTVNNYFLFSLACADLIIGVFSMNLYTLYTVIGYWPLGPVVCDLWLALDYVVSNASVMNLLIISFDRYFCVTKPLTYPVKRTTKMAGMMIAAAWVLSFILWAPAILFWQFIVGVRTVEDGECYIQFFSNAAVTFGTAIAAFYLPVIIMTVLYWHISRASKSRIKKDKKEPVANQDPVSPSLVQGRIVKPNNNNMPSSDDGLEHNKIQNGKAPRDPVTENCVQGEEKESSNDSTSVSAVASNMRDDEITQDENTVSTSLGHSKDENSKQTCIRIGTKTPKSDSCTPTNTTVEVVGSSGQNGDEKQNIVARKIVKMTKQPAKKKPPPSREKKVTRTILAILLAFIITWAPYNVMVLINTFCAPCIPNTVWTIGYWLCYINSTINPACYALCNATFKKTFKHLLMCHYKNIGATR

[16] = Inhibitory activity against Histamine H2 receptor
[17] = target: Mu-type opioid receptor (Homo sapiens) (UniProt P35372); assay: Inhibitory activity against Opioid receptor mu 1 at 10 uM
Chain of Mu-type opioid receptor (Homo sapiens) (P35372 whole entry): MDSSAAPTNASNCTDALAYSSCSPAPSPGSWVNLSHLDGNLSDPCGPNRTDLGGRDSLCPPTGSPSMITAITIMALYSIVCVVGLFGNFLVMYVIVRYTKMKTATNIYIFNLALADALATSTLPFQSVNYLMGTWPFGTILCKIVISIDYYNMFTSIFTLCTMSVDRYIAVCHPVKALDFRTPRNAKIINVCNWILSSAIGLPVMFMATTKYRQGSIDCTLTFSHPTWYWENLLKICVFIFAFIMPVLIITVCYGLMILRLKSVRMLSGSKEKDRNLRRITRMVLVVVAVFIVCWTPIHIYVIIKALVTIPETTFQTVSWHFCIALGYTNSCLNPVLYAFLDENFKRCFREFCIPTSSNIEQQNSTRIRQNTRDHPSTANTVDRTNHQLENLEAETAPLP

[18] = target: T2, Melanin-concentrating hormone receptor 2; assay: Antagonistic activity against human Melanin-concentrating hormone receptor 2 stably transfected CHO cells was determined using IP3 assay; assay type: functional, cell-based; outline: as §2

T1 sequence (Q99705 whole entry): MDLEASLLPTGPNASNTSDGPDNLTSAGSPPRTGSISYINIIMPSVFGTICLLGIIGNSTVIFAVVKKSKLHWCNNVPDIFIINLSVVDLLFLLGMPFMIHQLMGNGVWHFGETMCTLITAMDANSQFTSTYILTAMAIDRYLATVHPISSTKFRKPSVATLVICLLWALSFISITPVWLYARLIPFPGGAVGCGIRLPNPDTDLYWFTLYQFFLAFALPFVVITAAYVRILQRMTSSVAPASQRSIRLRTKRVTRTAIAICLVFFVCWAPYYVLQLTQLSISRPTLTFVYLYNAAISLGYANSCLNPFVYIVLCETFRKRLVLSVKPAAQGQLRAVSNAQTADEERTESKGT

Row | IC50 [1] | IC50 [3] | IC50 [4] | Compound | other results
1 | 8.8 µM |  |  | CCN(CC)CCNC(=O)c1ccc(NC(=O)Nc2ccc(OC(F)(F)F)cc2Br)cc1OC | 
2 |  | 0.02 µM | 0.03 µM | COc1cc(NC(=O)Nc2cccc(Oc3ccccc3)c2)ccc1C(=O)NCCCN1CCCCC1 | IC50 [2]: > 100 µM
3 | 5.8 µM |  |  | CCN(CC)CCNC(=O)c1ccc(NC(=O)N(C)c2ccc(Oc3ccccc3)cc2)cc1OC | 
4 |  | 0.37 µM |  | CCN(CC)CCNC(=O)c1ccc(NC(=O)c2ccc(-c3ccccc3)cc2)cc1OC | 
5 | 0.15 µM | 0.05 µM | 0.26 µM | CCN(CC)CCNC(=O)c1ccc(NC(=O)Nc2ccc(OC(F)(F)F)cc2)cc1OC | inhibition [5]: 79%; IC50 [6]: 0.31 µM; inhibition [7]: 76%; inhibition [8]: 67%; inhibition [9]: 72%; inhibition [10]: 65%; inhibition [11]: 78%; IC50 [2]: > 100 µM; inhibition [12]: 36%; IC50 [13]: 1.3 µM; IC50 [14]: 6.9 µM; inhibition [15]: 46%; IC50 [16]: 2.2 µM; inhibition [17]: 44%
6 | > 100 µM |  |  | CCN(CC)CCNC(=O)c1ccc(N2CCN(c3ccc(Oc4ccccc4)cc3)C2=O)cc1OC | 
7 | 9.1 µM | 1.48 µM |  | COc1cc(NC(=O)Nc2ccc(-c3ccccc3)cc2)ccc1C(=O)NCCCN(C)C | 
8 |  | 0.24 µM | 1.95 µM | CCOc1cc(NC(=O)Nc2ccc(Oc3ccccc3)cc2)ccc1C(=O)NCCN(CC)CC | 
9 | 3.2 µM |  |  | CCN(CC)CCNC(=O)c1ccc(NC(=O)Nc2ccc(C#N)cc2)cc1OC | 
10 |  | 0.64 µM | 5.29 µM | COc1cc(NC(=O)c2ccc(-c3ccccc3)cc2)ccc1C(=O)NCCCN(C)C | IC50 [2]: > 100 µM
11 | 0.25 µM |  |  | CCN(CC)CCNC(=O)c1ccc(NC(=O)Nc2ccc(Br)cc2)cc1OC | 
12 | > 100 µM |  |  | CCN(CC)CCNC(=O)c1ccc(N(C)C(=O)N(C)c2ccc(Oc3ccccc3)cc2)cc1OC | 
13 | 13 µM |  |  | CCN(CC)CCNC(=O)c1ccc(NC(=O)Nc2ccc(C(C)=O)cc2)cc1OC | 
14 | 4.7 µM |  |  | CCN(CC)CCNC(=O)c1ccc(NC(=O)Nc2cccc(SC)c2)cc1OC | 
15 |  | 2.45 µM |  | CCN(CC)CCNC(=O)c1ccc(-c2noc(-c3ccc(Oc4ccccc4)cc3)n2)cc1 | 
16 |  | 0.0053 µM | 0.17 µM | CCN(CC)CCNC(=O)c1ccc(NC(=O)Nc2ccc(C(F)(F)F)cc2)cc1 | 
17 | 11 µM |  |  | CCN(CC)CCN(C)C(=O)c1ccc(NC(=O)Nc2ccc(Oc3ccccc3)cc2)cc1 | 
18 |  | > 100 µM |  | CN(C)CCNC(=O)c1ccc(NC(=O)c2ccc(-c3ccccc3)cc2)cc1 | 
19 |  | 1.92 µM |  | COc1cc(NC(=O)c2ccc(Oc3ccccc3)cc2)ccc1C(=O)NCCCN(C)C | 
20 |  | 0.85 µM | 1.44 µM | COc1cc(NC(=O)Nc2ccc(Nc3ccccc3)cc2)ccc1C(=O)NCCCN1CCCCC1 | 
21 |  | 0.13 µM |  | COc1cc(NC(=O)c2ccc(-c3ccccc3)cc2)ccc1C(=O)NC1CCN(Cc2ccccc2)CC1 | 
22 |  | > 10 µM |  | COc1cc(NC(=O)Nc2ccccc2Oc2ccccc2)ccc1C(=O)NCCCN1CCCCC1 | 
23 |  | 0.0081 µM | 0.025 µM | COc1cc(NC(=O)Nc2cccc(Nc3ccccc3)c2)ccc1C(=O)NCCCN1CCCCC1 | IC50 [2]: 10 µM
24 | 7.9 µM |  |  | CCN(CC)CCNC(=O)c1ccc(NC(=O)Nc2cccc(C(F)(F)F)c2)cc1OC | 

Second part, the compound before the results:

Row | Compound | IC50 [1] | IC50 [3] | IC50 [4] | other results
25 | COc1cc(NC(=O)c2ccc(-c3ccccc3)cc2)ccc1C(=O)NCCN1CCN(Cc2ccccc2)CC1 |  | 0.64 µM |  | 
26 | COc1cc(NC(=O)c2ccc(-c3ccccc3)cc2)ccc1C(=O)NCCN(C)C |  | 2.41 µM | 12 µM | IC50 [2]: > 100 µM
27 | CCN(CC)CCNC(=O)c1ccc(NC(=O)Nc2cc(Cl)cc(Cl)c2)cc1OC | 4.8 µM |  |  | 
28 | CCN(CC)CCN(C)C(=O)c1ccc(NC(=O)Nc2ccc(Oc3ccccc3)cc2)cc1OC | > 100 µM |  |  | 
29 | CCN(CC)CCNC(=O)c1ccc(NC(=O)Nc2ccc(OC(F)(F)F)cc2)cc1 |  | 0.06 µM | 0.25 µM | IC50 [18]: > 100 µM; IC50 [2]: > 100 µM
30 | CCN(CC)CCNC(=O)c1ccc(NC(=O)Nc2ccc(C(=O)C(F)(F)F)cc2)cc1OC | 5.9 µM |  |  | 
31 | CCN(CC)CCNC(=O)c1ccc(NC(=O)Nc2ccc(Oc3ccccc3)cc2)cc1OC | 0.72 µM | 0.14 µM | 0.88 µM | 
32 | CCN1CCCC1CNC(=O)c1ccc(NC(=O)Nc2ccc(Oc3ccccc3)cc2)cc1OC (stereo unspecified) |  | 0.53 µM | 3.45 µM | 
33 | CCN1CCCC1CNC(=O)c1ccc(-c2noc(-c3ccc(Oc4ccccc4)cc3)n2)cc1 (stereo unspecified) |  | 1.9 µM |  | 
34 | CCN(CC)CCNC(=O)c1ccc(NC(=O)Nc2ccc(SC)cc2)cc1OC | 0.96 µM |  |  | 
35 | COc1cc(NC(=O)Nc2ccc(Oc3ccccc3)cc2)ccc1C(=O)NCCCN1CCCCC1 |  | 0.05 µM |  | IC50 [18]: > 100 µM; IC50 [2]: 10 µM
36 | CCN(CC)CCNC(=O)c1ccc(NC(=O)Nc2ccc(Oc3ccccc3)cc2)cc1 | 3.5 µM |  |  | 
37 | CCN(CC)CCNC(=O)c1ccc(NC(=O)Nc2ccc(C(F)(F)F)cc2)cc1OC | 0.05 µM | 0.02 µM | 0.17 µM | IC50 [2]: > 100 µM
38 | CCN(CC)CCNC(=O)c1ccc(NC(=O)Nc2ccc(SC(F)(F)F)cc2)cc1OC | 0.2 µM |  |  | 
39 | COc1cc(NC(=O)Nc2cccc(Oc3ccccc3)c2)ccc1C(=O)NCCCN1CCOCC1 |  | 0.07 µM | 0.11 µM | IC50 [6]: 1.3 µM; inhibition [8]: 68%; IC50 [18]: > 100 µM; inhibition [9]: 64%; inhibition [11]: 57%; IC50 [2]: > 100 µM; inhibition [12]: 48%; IC50 [13]: 0.67 µM; IC50 [14]: 1.5 µM; IC50 [16]: 1.8 µM; inhibition [17]: 48%
40 | O=C(Nc1ccc(Oc2ccccc2)cc1)Nc1ccc(C(=O)NCCN2CCN(Cc3ccccc3)CC2)cc1 |  | 0.14 µM | 5.82 µM | IC50 [2]: 2.88 µM
41 | CCN(CC)CCNC(=O)c1ccc(NC(=O)Nc2ccc(F)c(Cl)c2)cc1OC | 3.9 µM |  |  | 
42 | CCN(CC)CCNC(=O)c1ccc(NC(=O)Nc2cc(OC)cc(OC)c2)cc1OC | 18 µM |  |  | 
43 | CCN(CC)CCNC(=O)c1ccc(NC(=O)Nc2ccccc2)cc1OC | > 100 µM |  |  | 
44 | CCN(CC)CCNC(=O)c1ccc(NC(=O)c2ccc(Oc3ccccc3)cc2)cc1OC |  | 1.97 µM | 6.81 µM | 
45 | CCN(CC)CCNC(=O)c1ccc(N(C)C(=O)Nc2ccc(Oc3ccccc3)cc2)cc1OC | 0.54 µM |  |  | 
46 | CCN(CC)CCNC(=O)c1ccc(NC(=O)Nc2cccc(OC(F)(F)F)c2)cc1OC | 2.5 µM |  |  | 
47 | CCN(CC)CCNC(=O)c1cc(Cl)c(NC(=O)Nc2ccc(Oc3ccccc3)cc2)cc1OC | > 100 µM |  |  | 
48 | CCN(CC)CCNC(=O)c1ccc(NC(=O)Nc2ccc(F)cc2)cc1OC | 15.8 µM |  |  | 
49 | CCN(CC)CCNC(=O)c1ccc(NC(=O)Nc2ccc(Cl)c(Cl)c2)cc1OC | 0.71 µM |  |  | 
50 | CCN1CCCC1CNC(=O)c1ccc(NC(=O)Nc2ccc(Oc3ccccc3)cc2)cc1 (stereo unspecified) |  | 0.25 µM | 1.3 µM | IC50 [2]: 6.31 µM
